Only some compounds are listed: those with a hit (about 1.9% of all), similar ones and a draw of the others.
pCIP destab: compounds decreasing mouse p/CIP protein stability. Q05BA5. F442A p/CIP-EGFP cells, EGFP fluorescence, 16 h. decrease of EGFP signal, % at 10 µM. actives 0.01% (n = 290,000);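 active = EGFP signal decrease of at least 30% at 10 µM or well 3 SD below plate mean, unless failing retest; inactive = the rest, including hits failing retest or dose response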
Target sequence (Q05BA5 1-1403): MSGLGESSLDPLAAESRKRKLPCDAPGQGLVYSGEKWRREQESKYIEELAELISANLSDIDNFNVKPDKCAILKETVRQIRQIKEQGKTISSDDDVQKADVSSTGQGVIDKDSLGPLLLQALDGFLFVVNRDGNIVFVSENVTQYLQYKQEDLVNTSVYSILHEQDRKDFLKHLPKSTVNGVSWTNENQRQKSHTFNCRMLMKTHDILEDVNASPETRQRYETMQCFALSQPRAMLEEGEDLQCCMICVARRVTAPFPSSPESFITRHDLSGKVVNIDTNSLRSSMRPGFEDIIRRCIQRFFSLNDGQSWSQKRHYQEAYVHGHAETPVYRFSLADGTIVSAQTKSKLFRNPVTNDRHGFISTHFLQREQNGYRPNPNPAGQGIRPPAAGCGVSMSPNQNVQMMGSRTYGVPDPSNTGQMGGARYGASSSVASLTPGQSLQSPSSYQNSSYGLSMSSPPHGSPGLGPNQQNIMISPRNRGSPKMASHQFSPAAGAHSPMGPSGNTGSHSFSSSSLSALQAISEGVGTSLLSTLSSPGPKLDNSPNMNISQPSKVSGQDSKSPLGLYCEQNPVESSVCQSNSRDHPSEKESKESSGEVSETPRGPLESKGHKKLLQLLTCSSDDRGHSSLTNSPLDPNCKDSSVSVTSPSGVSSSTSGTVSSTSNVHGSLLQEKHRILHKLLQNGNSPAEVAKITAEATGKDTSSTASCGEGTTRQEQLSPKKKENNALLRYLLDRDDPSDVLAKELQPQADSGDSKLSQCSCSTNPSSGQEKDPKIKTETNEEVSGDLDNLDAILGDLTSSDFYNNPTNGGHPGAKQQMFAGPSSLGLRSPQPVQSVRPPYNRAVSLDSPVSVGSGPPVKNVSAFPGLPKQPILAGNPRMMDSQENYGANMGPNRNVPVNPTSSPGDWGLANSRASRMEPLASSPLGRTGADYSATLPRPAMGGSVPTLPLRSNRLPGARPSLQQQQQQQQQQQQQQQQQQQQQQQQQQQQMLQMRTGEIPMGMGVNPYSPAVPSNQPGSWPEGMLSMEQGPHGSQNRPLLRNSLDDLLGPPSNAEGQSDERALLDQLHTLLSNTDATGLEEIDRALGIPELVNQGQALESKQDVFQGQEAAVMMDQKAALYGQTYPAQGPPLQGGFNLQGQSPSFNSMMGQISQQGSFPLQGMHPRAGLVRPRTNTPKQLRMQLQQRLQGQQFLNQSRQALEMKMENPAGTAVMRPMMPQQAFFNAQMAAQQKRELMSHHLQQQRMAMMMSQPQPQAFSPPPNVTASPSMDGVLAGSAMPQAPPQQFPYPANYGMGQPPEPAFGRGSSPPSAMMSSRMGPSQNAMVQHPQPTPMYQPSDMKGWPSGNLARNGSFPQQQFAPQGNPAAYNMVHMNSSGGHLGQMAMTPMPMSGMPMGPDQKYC
Dynein cargo inh: blocks dynein driven cargo transport along microtubules; 3617.4 mouse cells, GR-EGFP nuclear translocation imaging; test concentration mostly 20 µM; stimulated with dexamethasone, 1 µM; stronger effect = lower value; z-score, hits read low; actives 0.47% (n = 220,000); AID 1381;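 active = plate z-score of nuclear minus cytoplasmic receptor signal below a set negative limit, without overly bright fluorescence or cell loss, cut at about -3.5 in these data, passing the limit was not always enough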;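 also: z-score of nuclear minus cytoplasmic ring GR-EGFP intensity difference per well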
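Buffer or medium: Induction medium lacking tetracycline, stripped serum | Also added: Dexamethasone agonist, 1.0 µM final, for 30 min | Timing: 48 h induction, 1 h compound, 30 min dex at 37 °C | Detection: Formaldehyde fixation, Hoechst nuclear stain, 10x automated fluorescence imaging | Measure: Nuclear versus cytoplasmic GR-EGFP signal, averaged per well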
NCF1 inh: p47phox (human) inhibition; actives 0.53% (n = 220,000); p47phox/p22phox peptide binding, fluorescence polarization, 2 h; AID 1274; inhibition, % at 24.7 µM;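 active = inhibition above about 30%, limit read from the data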;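 also: 0% = p47phox with labelled peptide and 100% = labelled peptide alone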
RAM network inh: inhibitors of the yeast RAM network; S. cerevisiae dse1pr::URA3 reporter, 5-FOA growth OD615, 2 d; analog-sensitive cbk1-as2 kinase mutant strain; inhibition, % at 50 µM; actives 1.8% (n = 190,000);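 active = inhibition above a set limit, 3 SD over mean compound inhibition, cut at about 8.4% in these data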;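 also: 0% = DMSO-only wells with no growth and 100% = 10 µM 1-NA-PP1 full growth; inhibition rescues growth on 5-FOA so higher OD means more RAM inhibition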
Dynein inh conf: dynein cargo transport inhibition, confirmation; 3617.4 GR-EGFP nuclear translocation imaging, dexamethasone-induced; calls only at 20 µM; shares compounds with Dynein cargo inh; actives 69% (n = 1,000);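 active = inhibition of receptor movement into the nucleus at or above a set limit in both runs, with normal cell brightness and cell count; inconclusive = limit reached in only one run, brightness and count normal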;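 also: dexamethasone at 1 µM final in well for 30 min; nuclear minus cytoplasmic GR-EGFP mean intensity difference in channel 2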
Starred values were filed as active, the others as inactive; i = inactive; ? = inconclusive; . = no result given; + = active, no number.

SMILES | pCIP destab | Dynein cargo inh | NCF1 inh | RAM network inh | Dynein inh conf
Nc1nc(Sc2c([N+](=O)[O-])cc(C(F)(F)F)cc2[N+](=O)[O-])n[nH]1 | -3.1 | -7.12* | 1.2 | . | +
Cc1ccc(C)c(NC(=O)c2cc(-c3cc(C)c(C)cc3O)n[nH]2)c1 | -3.1 | . | . | . | .
CC(c1ccccc1)n1c(SCC(=O)Nc2ccccc2)n[nH]c1=O (stereo not drawn) | 1.0 | . | . | . | .
O=C(CCSc1ccccn1)c1ccccc1 | -6.0 | -3.96* | -2.1 | 2.0 | i
COc1ccc(-n2cccc2/C=C2\C(=N)N3N=C(c4ccco4)SC3=NC2=O)cc1 | -15.7 | 1.33 | -74.8 | 2.3 | .
COc1ccccc1/C=C/C(=O)/C=C/c1ccccc1O | -8.7 | -4.21* | -22.5 | . | +
CC(=O)n1cc(CO)c2ccccc21 | 1.1 | . | . | . | .
CC1(C)COC(c2cc([N+](=O)[O-])ccc2Cl)=N1 | -7.5 | 0.273 | -10.5 | 3.3 | .
CN1CCN(C2=CC3=CC(=C(C#N)C#N)CCC3CC2)CC1 (stereo not drawn) | -790.5 | -3.76* | -79.7 | 2.6 | i
CC(Oc1ccc(Cl)cc1Cl)C(=O)NCCC1=CCCCC1 (stereo not drawn) | -3.7 | -0.275 | -19.9 | 5.3 | .
Cc1ccc2nc(Cl)c3nnnn3c2c1 | 0.8 | -5.19* | 1.8 | -1.1 | +
Cn1cc(Br)c(C(=O)N/N=C/c2cc3c(cc2Cl)OCO3)n1 | -4.5 | . | . | . | .
COc1cc(OC)cc(C(=O)NCC2CCCN(C(=O)c3csc(C(C)C)n3)C2)c1 (stereo not drawn) | 1.4 | . | . | . | .
Cc1cccc(C(C)C)c1NS(=O)(=O)c1cn(C)nc1C | 5.0 | . | . | . | .
O=C(OCCN1C(=O)c2cccc3c(N4CCOCC4)ccc(c23)C1=O)c1ccccc1Cl | -5.2 | 0.965 | -89.3 | 4.4 | .
COC(=O)CS(=O)(=O)c1nnc([C@H](Cc2ccccc2)NC(=O)OC(C)(C)C)o1 | -11.9 | -3.88* | -3.2 | 1.8 | +
O=S1(=O)C=C(Sc2nc3ccccc3s2)c2ccccc21 | -0.3 | -4.11* | -7.8 | 2.4 | +
Cc1ccc(S(=O)(=O)N[C@@H](Cc2ccccc2)C(=O)CCl)cc1 | 0.8 | -4.49* | -8.0 | -0.8 | i
O=C(O)CSCC(=O)NCc1cccc(C(F)(F)F)c1 | 13.7 | -0.749 | -1.0 | 1.1 | .
O=C(O/N=C\c1ccc(N2CCCCC2)c([N+](=O)[O-])c1)c1cccc(C(F)(F)F)c1 | -18.9 | -0.598 | -8.2 | 5.7 | .
CCSc1nc2ccccc2n1C(=O)/C=C\c1ccc(OC)c(OC)c1 | -12.7 | -4.33* | -1.3 | 3.0 | +
CCc1ccccc1NC(=O)CN(C)C(=O)Cn1ncc(Cl)c(Cl)c1=O | -11.7 | -3.71* | -25.5 | -0.2 | +
Cn1c(=O)c2nc(NCc3ccccc3)cnc2n(C)c1=O | -2.6 | -0.782 | -13.7 | 0.9 | .
Cc1ccc(NC(=O)Cn2nnc(C(=O)NCc3ccc(Cl)cc3)c2N)cc1F | 4.4 | . | . | . | .
CCOC(=O)c1cnc2c(F)ccc(F)c2c1Sc1ccccc1 | 1.3 | -4.04* | -9.1 | . | +
SMILES | pCIP destab | Dynein cargo inh | NCF1 inh | RAM network inh | Dynein inh conf
Cc1ccc(/C=C2/C(=O)ON=C2c2ccccc2)o1 | -9.0 | -5.97* | -22.5 | . | +
COc1ccc(/C=N/N2CCN(Cc3ccc(C)cc3)CC2)cc1Br | -4.0 | . | . | . | .
CCC/C=C(\CCC)C(NC(=O)OCC(C)C)c1ccc(C(=O)OC)cc1 (stereo not drawn) | -8.1 | 0.367 | -3.2 | 4.7 | .
CC(C)N1C/C(=C/c2cccnc2)C(=O)/C(=C/c2cccnc2)C1 | -11.2 | -4.16* | -0.4 | 1.9 | +
Cc1ccc(OCC(=O)c2ccc(Cl)s2)c([N+](=O)[O-])n1 | -17.9 | -3.85* | -19.5 | 2.4 | +
Cc1cc(-c2nnc(-c3ccccc3)c(-c3ccccc3)n2)c(C)o1 | -6.9 | -3.68* | -14.5 | 0.5 | i
CC1(C)COC(/C=C/c2cccc([N+](=O)[O-])c2)=N1 | 1.2 | -4.45* | -3.6 | 0.9 | +
O=C(Nc1ccc(Cl)cc1)/C(=C/c1cccc(O)c1)c1nc2ccccc2s1 | -1.7 | -6* | -12.6 | 8.5* | +
N#Cc1ccc(-c2cccnc2)nc1SCC(=O)c1ccccc1 | -84.5 | -5.31 | -16.2 | . | i
CC(C)N1C(=O)/C(=C/c2nc3ccccc3c(=O)n2-c2ccccc2)c2ccccc21 | 3.4 | -4.06* | -4.8 | 6.8 | +
CC1=C(C(=O)OCc2ccccc2)C(c2ccc3ccccc3c2)NC(=O)N1CCCCCC(=O)O (stereo not drawn) | -3.1 | 0.313 | -13.2 | 6.7 | .
Nc1c(C(=O)c2ccc(Cl)cc2)sc2nsc(SCCN3CCOCC3)c12 | -47.4 | -10.4 | -10.3 | . | i
COc1ccccc1NC(=O)CN(c1ccccc1)S(=O)(=O)c1ccccc1 | -8.4 | . | . | . | .
O=C(CSCc1ccccc1)Nc1ccc2c(c1)OCO2 | -1.6 | -0.98 | -0.2 | 0.6 | .
CNC(=O)c1ccc(S(=O)(=O)c2ccc(Cl)cc2)c(NC(C)=O)c1 | -8.5 | . | . | . | .
CC(C)(C)c1ccc(/C=C/C(=O)Nc2cccnc2)cc1 | -8.1 | . | . | . | .
CCn1c(C)c(CS(=O)(=O)c2ccccc2)[nH]c1=O | 4.9 | -5.57* | 1.5 | 1.0 | +
N#CC(C#N)=C1C=C2C=C(N3CCOCC3)CCC2CC1 (stereo not drawn) | -970.7 | -7.03* | 65.4* | -0.3 | +
NC(=O)N/N=C/c1c(Sc2nnnn2-c2ccccc2)nc2ccccn2c1=O | -15.4 | -5.29* | -10.5 | . | i
Cc1cc(C)n(-c2nc3ccccc3nc2Nc2ccc3c(c2)OCO3)n1 | -4.8 | 0.521 | -10.6 | 7.0 | .
COc1ccc(/C=C(/C(=O)c2cccs2)N2C=CC=CC2=C(C#N)C#N)cc1 | -14.4 | -3.64* | -44.2 | 7.1 | ?
COc1ccc(/C=c2\s/c(=C/C(=O)c3ccc(C)cc3)[nH]c2=O)cc1OC | -8.0 | -6.6 | -36.9 | 3.9 | i
Cc1ccc(C(=O)/C=C/c2ccccc2)o1 | -1.9 | -3.73* | -8.2 | -1.3 | ?
Cc1cccc(CS(=O)(=O)c2nnc([C@H](Cc3ccccc3)NC(=O)OC(C)(C)C)o2)c1 | -7.6 | -4.92* | -4.9 | 4.6 | i
COc1ccc(-c2cc(C(F)(F)F)nc(S(=O)(=O)CCCC(=O)Nc3cc(C)on3)n2)cc1OC | -13.4 | -4.97* | -1.1 | 0.5 | +
CCc1ccc(-n2c(C)cc(/C=N/NC(=O)OC)c2C)cc1 | -9.8 | 0.0609 | -21.3 | 0.9 | .
CCN(CC)c1ccc2cc(-c3nc(-c4ccc(OC)cc4)cs3)c(=O)oc2c1 | -750.5 | -5.07* | -53.1 | 4.2 | +
O=C(NC1CCCC1)C1CCCN1S(=O)(=O)c1cccc2cccnc12 (stereo not drawn) | -2.6 | 0.2 | -10.2 | 0.9 | .
Cc1ccc(C)c2nc3sc(C(=O)N4CCCc5ccccc54)c(N)c3cc12 | 16.9 | -7.09 | 5.6 | 7.4 | i
O=C(COc1ccccc1C(=O)O)Nc1ccc(SC(F)F)cc1 | -6.1 | 1.22 | . | 0.6 | .

Bioassay records as filed in PubChem.
